The target in test [1] is full-length TDP1 (Homo sapiens, UniProt Q9NUW8). Briefly: TDP1 gel-based fluorescence assay in vitro. In kind it is biochemical.
The target in test [2] is TDP1 in HCT116 cell line (Homo sapiens, UniProt Q9NUW8). Description: Western blot for TDP1 degradation. The class given is cell-based. Particulars: 5h 10 μM within 6 h, 5h 0.1-100 μM and 5i 10, 100 μM within 24 h. (In general: In western blotting, separated proteins are transferred to a membrane and probed.)
Test [3] relates to HCT116 cell line. Description: Synergy assay with camptothecin. The class given is cell-based, human. Particulars: HCT116, compound at 10 μM, 72 h cell viability. In short, it runs like this:
(§1)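 HCT116 colon or U2OS osteosarcoma cells were seeded at 2 × 10³ cells per well and cultured for 72 h in medium containing the test compound together with camptothecin. Viability was read by CellTiter-Glo luminescence, and synergy was judged from these viability data.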

Test [4] deals with U2OS cell line. Briefly: Synergy assay with camptothecin. The class given is cell-based, human. The conditions noted are these: compound at 10 μM, 72 h cell viability. In short, it runs like this:
as §1

In test [5] the target is T1, full-length TDP2 (Homo sapiens, UniProt O95551).
T1 sequence (O95551 1-362): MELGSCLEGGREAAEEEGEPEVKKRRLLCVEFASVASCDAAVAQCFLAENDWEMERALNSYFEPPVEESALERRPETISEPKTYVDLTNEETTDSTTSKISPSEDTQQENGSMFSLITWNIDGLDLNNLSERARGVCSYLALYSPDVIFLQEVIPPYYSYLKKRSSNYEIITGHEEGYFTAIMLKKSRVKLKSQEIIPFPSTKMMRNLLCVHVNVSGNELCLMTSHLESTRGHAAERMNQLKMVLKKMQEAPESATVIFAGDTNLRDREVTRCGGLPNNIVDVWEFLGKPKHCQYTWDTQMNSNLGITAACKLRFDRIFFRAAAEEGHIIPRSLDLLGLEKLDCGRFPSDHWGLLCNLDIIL
Briefly: TDP2 gel-based fluorescence assay in vitro. The class given is biochemical. The conditions noted are these: ratio of IC50 values of TDP2 vs. TDP1.

SMILES strings stand for the structures.

Sequence of full-length TDP1 (Q9NUW8 whole entry): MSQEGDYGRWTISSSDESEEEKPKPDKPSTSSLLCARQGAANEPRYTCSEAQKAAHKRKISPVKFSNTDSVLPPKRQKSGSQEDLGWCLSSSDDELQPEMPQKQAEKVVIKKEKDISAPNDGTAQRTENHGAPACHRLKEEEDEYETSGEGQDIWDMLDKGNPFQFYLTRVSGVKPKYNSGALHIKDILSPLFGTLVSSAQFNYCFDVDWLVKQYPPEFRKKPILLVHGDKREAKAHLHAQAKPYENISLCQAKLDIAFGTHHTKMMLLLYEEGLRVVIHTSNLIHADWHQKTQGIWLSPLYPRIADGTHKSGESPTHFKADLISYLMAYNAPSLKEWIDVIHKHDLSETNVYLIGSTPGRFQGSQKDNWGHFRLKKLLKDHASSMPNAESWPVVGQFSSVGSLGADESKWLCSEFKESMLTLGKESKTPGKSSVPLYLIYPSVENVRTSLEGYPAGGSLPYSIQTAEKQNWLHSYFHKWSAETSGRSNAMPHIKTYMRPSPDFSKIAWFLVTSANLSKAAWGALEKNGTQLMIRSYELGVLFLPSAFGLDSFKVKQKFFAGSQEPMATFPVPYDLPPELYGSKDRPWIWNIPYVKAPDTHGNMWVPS
Sequence of TDP1 in HCT116 cell line (Q9NUW8 whole entry): as above

`O=C(COc1cccc2c1C(=O)N(C1CCC(=O)NC1=O)C2=O)NCCCCn1cc(-c2ccc(-c3nc4ccccn4c3Nc3ccc(C(=O)O)cc3)cc2)nn1` (stereo not shown) [Compound 5g, 4-((2-(4-(1-(4-(2-((2-(2,6-Dioxopiperidin-3-yl)-1,3-dioxoisoindolin-4-yl)oxy)acetamido)butyl)-1H-1,2,3-triazol-4-yl)phenyl)imidazo[1,2-a]pyridin-3-yl)amino)benzoic acid]: the “TDP1 IC50” value in test [1] is reported as “did not show TDP1 inhibitory potency within the range tested”.
With `O=C1CCC(N2C(=O)c3cccc(NCc4cn(Cc5ccc(-c6nc7cc(-c8ccccc8)ccn7c6Nc6ccc(C(=O)O)cc6)cc5)nn4)c3C2=O)C(=O)N1` (stereo not shown) [Compound 5h, 4-((2-(4-((4-(((2-(2,6-Dioxopiperidin-3-yl)-1,3-dioxoisoindolin-4-yl)amino)methyl)-1H-1,2,3-triazol-1-yl)methyl)phenyl)-7-phenylimidazo[1,2-a]pyridin-3-yl)amino)benzoic acid], the “TDP1 degradation compared with GAPDH” value in test [2] is given as “unable to observe degradation effects”. The “Synergy in combination with TOP1 inhibitor camptothecin (CPT)” value in test [3] and in test [4] was “failed to show synergy” each time.
Take `O=C1CCC(N2C(=O)c3cccc(NCCc4cn(Cc5ccc(-c6nc7cc(-c8ccccc8)ccn7c6Nc6ccc(C(=O)O)cc6)cc5)nn4)c3C2=O)C(=O)N1` (stereo not shown) [Compound 5j, 4-((2-(4-((4-(2-((2-(2,6-Dioxopiperidin-3-yl)-1,3-dioxoisoindolin-4-yl)amino)ethyl)-1H-1,2,3-triazol-1-yl)methyl)phenyl)-7-phenylimidazo[1,2-a]pyridin-3-yl)amino)benzoic acid]: in test [5], the TDP1 selectivity was 1.4.
Consider `CN(Cc1cn(Cc2ccc(-c3nc4cc(-c5ccccc5)ccn4c3Nc3ccc(C(=O)O)cc3)cc2)nn1)c1cccc2c1C(=O)N(C1CCC(=O)NC1=O)C2=O` (stereo not shown) [Compound 5i, 4-((2-(4-((4-(((2-(2,6-Dioxopiperidin-3-yl)-1,3-dioxoisoindolin-4-yl)(methyl)amino)methyl)-1H-1,2,3-triazol-1-yl)methyl)phenyl)-7-phenylimidazo[1,2-a]pyridin-3-yl)amino)benzoic acid], for which the “TDP1 degradation compared with GAPDH” value in test [2] was “unable to observe degradation effects”.
With `Cc1ncsc1-c1ccc(CNC(=O)[C@@H]2C[C@@H](O)CN2C(=O)[C@@H](NC(=O)COCCOCCOCCOCCn2cc(COc3ccc(-c4nc5cc(-c6ccccc6)ccn5c4Nc4ccc(C(=O)O)cc4)cc3)nn2)C(C)(C)C)cc1` [Compound 5c, 4-((2-(4-((1-((S)-16-((2S,4R)-4-Hydroxy-2-((4-(4-methylthiazol-5-yl)benzyl)carbamoyl)pyrrolidine-1-carbonyl)-17,17-dimethyl-14-oxo-3,6,9,12-tetraoxa-15-azaoctadecyl)-1H-1,2,3-triazol-4-yl)methoxy)phenyl)-7-phenylimidazo[1,2-a]pyridin-3-yl)amino)benzoic acid], the “TDP1 IC50” value in test [1] is “failed to exhibit TDP1 inhibitory potency within the range tested”.
For `O=C(COc1cccc2c1C(=O)N(C1CCC(=O)NC1=O)C2=O)NCCCCn1cc(COc2ccc(-c3nc4ccccn4c3Nc3ccc(C(=O)O)cc3)cc2)nn1` (stereo not shown) [Compound 5e, 4-((2-(4-((1-(4-(2-((2-(2,6-Dioxopiperidin-3-yl)-1,3-dioxoisoindolin-4-yl)oxy)acetamido)butyl)-1H-1,2,3-triazol-4-yl)methoxy)phenyl)imidazo[1,2-a]pyridin-3-yl)amino)benzoic acid], the “TDP1 IC50” value in test [1] is recorded as “did not show TDP1 inhibitory potency within the range tested”.
Take `Cc1ncsc1-c1ccc(CNC(=O)[C@@H]2C[C@@H](O)CN2C(=O)[C@@H](NC(=O)COCCOCCOCCn2cc(COc3ccc(-c4nc5cc(-c6ccccc6)ccn5c4Nc4ccc(C(=O)O)cc4)cc3)nn2)C(C)(C)C)cc1` [Compound 5b, 4-((2-(4-((1-((S)-13-((2S,4R)-4-Hydroxy-2-((4-(4-methylthiazol-5-yl)benzyl)carbamoyl)pyrrolidine-1-carbonyl)-14,14-dimethyl-11-oxo-3,6,9-trioxa-12-azapentadecyl)-1H-1,2,3-triazol-4-yl)methoxy)phenyl)-7-phenylimidazo[1,2-a]pyridin-3-yl)amino)benzoic acid]: the “TDP1 IC50” value in test [1] is given as “failed to exhibit TDP1 inhibitory potency within the range tested”.
`O=C(COc1cccc2c1C(=O)N(C1CCC(=O)NC1=O)C2=O)NCCCCn1cc(COc2ccc(-c3nc4cc(-c5ccccc5)ccn4c3Nc3ccc(C(=O)O)cc3)cc2)nn1` (stereo not shown) [Compound 5d, 4-((2-(4-((1-(4-(2-((2-(2,6-Dioxopiperidin-3-yl)-1,3-dioxoisoindolin-4-yl)oxy)acetamido)butyl)-1H-1,2,3-triazol-4-yl)methoxy)phenyl)-7-phenylimidazo[1,2-a]pyridin-3-yl)amino)benzoic acid]: the “TDP1 IC50” value in test [1] is recorded as “did not show TDP1 inhibitory potency within the range tested”.

The values above are taken from paper PMC11843577 (RSC Medicinal Chemistry, 2025).
